# Assay outcomes (PubChem)
# S1P3 antagonist: blocks the human S1P3 receptor; actives 0.27% (n = 170,000); AID 485; inhibition, % at 4.98 µM; Q99500; CHO S1P3 NFAT-BLA reporter, FRET fluorescence, antagonist mode;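 active means inhibition above the plate cutoff, the mean inhibition of test wells on that plate plus 3 SD, cut at about 28% in these data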;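 further: cells challenged with S1P at its EC80 of 0.8 µM; blue over green emission ratio from cleaved BLA substrate after 4 h stimulation; 0% = S1P-stimulated wells and 100% = unstimulated DMSO-only wells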
# Target sequence (Q99500 whole entry, looked up): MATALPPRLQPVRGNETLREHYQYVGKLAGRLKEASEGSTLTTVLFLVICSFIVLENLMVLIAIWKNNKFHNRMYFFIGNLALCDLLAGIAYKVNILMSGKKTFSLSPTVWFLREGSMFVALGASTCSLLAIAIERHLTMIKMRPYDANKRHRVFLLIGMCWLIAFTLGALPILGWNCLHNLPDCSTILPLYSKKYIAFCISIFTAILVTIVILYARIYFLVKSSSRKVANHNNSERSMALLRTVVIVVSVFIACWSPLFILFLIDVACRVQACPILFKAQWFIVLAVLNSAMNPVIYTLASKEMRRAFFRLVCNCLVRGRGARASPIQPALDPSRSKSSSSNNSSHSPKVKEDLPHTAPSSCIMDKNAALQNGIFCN
# S1P4 agonist: agonists of human S1P4 receptor. AID 1509. S1P4-expressing cell line, agonist reporter assay. actives 0.35% (n = 220,000). activation, % at 4.98 µM; in the data active means activation above about 11%;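 further: 0% = DMSO vehicle and 100% = reference agonist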
# Biofilm kill mix: mixtures killing C. albicans biofilm; C. albicans biofilm persisters + clotrimazole, fluorescence viability; primary screen in compound mixtures of four per well; inhibition, % at 7.6 µM; actives 0.02% (n = 120,000); AID 1242;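 active means inhibition above 30.3% in the primary screen of four-compound pools, then above 30% when the compound was retested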;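 further: compounds exposed to preformed 24 h biofilms for 48 h; 0% = untreated biofilm control and 100% = clotrimazole plus chlorhexidine kill blank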
#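 Test system: C. albicans biofilms. Buffer or medium: RPMI/MOPS medium, pH 7.0. Timing: 48 h compound exposure at 37 °C. Technique: Alamar Blue fluorescence. Evaluation: percent inhibition of biofilm viability.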
# Tb hexokinase: T. brucei hexokinase 1 inhibition; recombinant TbHK1, G6PDH-coupled NADH A340; inhibition, % at 10 µM; actives 0.11% (n = 220,000);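 active means inhibition of 50% or more in the single-dose primary screen; inactive means inhibition below 50%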
# Dynein transport: dynein cargo transport inhibition; 3617.4 mouse cells, GR-EGFP nuclear translocation imaging; test concentration mostly 20 µM; stimulated with dexamethasone, 1 µM; hits give low values; z-score, hits read low; actives 0.47% (n = 220,000); AID 1381;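 active means plate z-score of nuclear minus cytoplasmic receptor signal below a set negative limit, without overly bright fluorescence or cell loss, cut at about -3.5 in these data, passing the limit was not always enough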;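 further: z-score of nuclear minus cytoplasmic ring GR-EGFP intensity difference per well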
#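 Buffer or medium – tet-free medium with charcoal-stripped serum · Signal – automated 10x imaging of fixed Hoechst-stained cells · Also added – dexamethasone agonist, 1.0 µM final, for 30 min · Incubation – induction 48 h, compound 1 h, agonist 30 min · Read-out – GR-EGFP nuclear translocation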
# S1P4 antag: blocks the human S1P4 receptor; O95977; S1P4-expressing cells, antagonist mode, reporter read-out; inhibition, % at 4.98 µM; actives 0.26% (n = 220,000); in the data active means inhibition above about 29%;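 further: 0% = wells stimulated with agonist and 100% = vehicle wells without agonist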
# S1P4 antag conf: human S1P4 antagonism, confirmation; shares compounds with S1P4 antag; S1P4-expressing cell line, antagonist mode, reporter read-out; inhibition, % at 4.98 µM; actives 71% (n = 520); AID 1524; in the data active means inhibition above about 30%
# S1P1 antagonist: counter-screen for S1P4 antagonists: antagonists of human S1P1. shares compounds with S1P4 antag. cell-based S1P1 antagonist counterscreen, inhibition. inhibition, % at 4.98 µM. actives 37% (n = 520). AID 1564; in the data active means inhibition above about 40%;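 further: receptor stimulated with S1P near its EC80; 0% = agonist stimulated wells and 100% = vehicle only wells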
# * marks the source's active call; other numbers are inactive results; · = not tested or not shown. A selection: hits, their analogues and other compounds. The true share with any hit is near 1.3%.
SMILES,S1P3 antagonist,S1P4 agonist,Biofilm kill mix,Tb hexokinase,Dynein transport,S1P4 antag,S1P4 antag conf,S1P1 antagonist
CCOC(=O)c1sc(-c2cccc(C(F)(F)F)c2)nc1O,15.2,0.3,16.8,-7.1,-0.847,16.6,·,·
COc1cc(SC)ccc1C(=O)Nc1c(C)cccc1C,0.4,0.0,16.2,-2.8,-0.582,81.1*,85.0*,12.3
O=C(c1ccco1)c1cn(CC(=O)N2CCCCCC2)c2ccccc12,-15.7,0.8,9.2,-17.2,-0.292,3.1,·,·
CC(C)N1CCC2(CC1)Oc1ccc(Br)cc1C1CC(c3cccnc3)=NN12 (stereo not given),3.5,0.4,17.4,-1.8,-0.489,32.0*,19.0,32.0
Cc1ccc2cc(C#N)c(SCc3nnc(-c4ccccc4[N+](=O)[O-])o3)nc2c1,-6.3,1.8,9.9,-2.1,0.0904,-13.8,·,·
O=[N+]([O-])CC(=Nc1ccc(F)cc1)N/N=C\c1oc(O)c2ccccc12,-6.6,-1.3,17.8,-18.1,-0.395,-0.5,·,·
Cc1nccn1CCCN1C(=O)OC2(CCCCC2)C1(C)O (stereo not given),-6.5,-2.9,14.0,-0.5,1.07,31.9*,1.9,-0.3
O=C(Nc1ccc(N2CCN(C(=O)c3ccccc3)CC2)cc1)c1ccc([N+](=O)[O-])o1,2.0,-0.2,4.8,-17.0,0.245,83.8*,116.5*,77.1*
CCc1ccc2c(c1)/C(=C/C(=O)c1cccs1)C(=O)N2,·,-0.6,·,-1.3,-1.08,66.4*,109.2*,78.1*
COC(=O)CCSCC(=O)N1N=C(c2ccc(OC)cc2)CC1c1cccc(OC)c1OC (stereo not given),5.4,0.5,25.4,-5.2,-0.346,-2.2,·,·
O=C(/C=C/c1ccccc1)NC1CCCc2ccccc21 (stereo not given),-0.6,-0.6,16.9,7.9,1.33,53.7*,53.6*,-20.8
Cc1c(C=O)c(C=O)c(C)n1Cc1ccccc1,·,-0.5,·,-3.0,0.108,34.8*,41.9*,19.0
Cc1ccc(CN(Cc2ccccc2)C(=S)Nc2ccccc2C)o1,-4.8,0.8,10.9,-3.2,-0.505,11.8,·,·
CC(=O)N1N=C(c2ccco2)CC1c1cccs1 (stereo not given),·,-1.0,·,-1.7,-0.231,-18.2,·,·
O=C1CCCC(=O)N1c1ccc(O)cc1,-7.3,1.9,7.8,-1.6,-0.752,-13.3,·,·
Cc1cc(Br)c2c(c1)/C(=C/C(=O)c1cccs1)C(=O)N2,-20.1,0.9,20.8,-4.1,-0.603,35.1*,68.1*,42.6*
CC(C)(C)OC(=O)N1CCC[C@H]1c1nnc(SCc2cccc(Cl)c2)o1,-1.4,-0.1,21.5,-3.6,-0.00718,-19.4,·,·
CCN(CC)c1ccc2cc(NC(=O)CCC(=O)O)c(=O)oc2c1,33.8,1.5,·,-10.9,-1.34,32.3*,59.5*,45.3*
O=C(Nc1nc(=O)c2ccccc2s1)c1ccccc1,·,-1.2,·,-2.7,-0.484,36.3*,-4.3,-5.7
N=c1n(CCN2CCCCC2)c2ccccc2n1CC(O)c1ccc(Cl)c(Cl)c1 (stereo not given),·,-2.5,·,20.7,-3.29,54.5*,58.4*,58.5*
CCCCn1c(Nc2ccccc2)nc2ccccc21,·,0.5,·,-0.5,1.04,4.4,·,·
CCCN1C(=O)S/C(=C/c2ccc(N3CCOCC3)o2)C1=O,-3.7,-2.5,-0.1,-12.4,-0.161,33.1*,14.0,6.7
